Measured values gathered from unrelated publications.
Protocols differ between the studies behind these lines.
Observed: enzyme activity
Action: inhibitor
CHEK2: Serine/threonine-protein kinase Chk2 (CHEK2, Homo sapiens, UniProt O96017)

Compound | target | technique | tested at | remaining activity [%]
FC(F)c1nc2ccccc2n1-c1nc(N2CCOCC2)nc(N2CCOCC2)n1 | CHEK2 |  | 10 µM | 88
Cc1cnc(NC2CCOCC2)nc1-n1cnc(C(=O)NC(CN)c2cc(F)cc(Cl)c2)c1 (stereo not drawn) | CHEK2 | radiometric | 1 µM | 75
COc1cc(Nc2cnc(C#N)c(O[C@H](C)CN(C)C)n2)ncc1-c1cnn(C)c1 | CHEK2 | radiometric | 1 µM | 81
Cn1c(=O)n(-c2ccc(C(C)(C)C#N)cc2)c2c3cc(-c4cnc5ccccc5c4)ccc3ncc21 | CHEK2 |  | 10 µM | 80
CC(C)(C)c1nc(-c2cccc(NS(=O)(=O)c3c(F)cccc3F)c2F)c(-c2ccnc(N)n2)s1 | CHEK2 | radiometric | 1 µM | 103
CCCOc1ccc(OC)c(F)c1C(=O)c1ccc(C(=O)N[C@@H]2CNC[C@H]2NC(=O)c2ccc3[nH]ncc3c2)cc1 | CHEK2 |  | 10 µM | 13
Nc1nc(Nc2ccccc2)sc1C(=O)c1c(F)cccc1F | CHEK2 |  | 10 µM | 30
Cc1ccc(C(=O)Nc2ccc(CN3CCN(C)CC3)c(C(F)(F)F)c2)cc1C#Cc1cnc2cccnn12 | CHEK2 |  | 23.5 nM | 98
CC(C)(C)C(=O)c1sc(NC2CCCCC2)nc1N | CHEK2 |  | 10 µM | 53
Cc1ccc(NC(=O)c2ccc(C)c(C(F)(F)F)c2)cc1C#Cc1nn(C2CCC(O)CC2)c2ncnc(N)c12 (stereo not drawn) | Serine/threonine-protein kinase Chk2 (CHEK2, Homo sapiens, UniProt O96017, I157T) |  | 10 µM | 103
Cc1sc(C(=O)NC2COC2)cc1-n1cc(NC(=O)Nc2c(F)cccc2Cl)cn1 | CHEK2 |  | 10 µM | 95.2
CCN(CC)c1ccc(C2=NNC(=O)CC2C)cc1[N+](=O)[O-] (stereo not drawn) | CHEK2 |  | 10 µM | 101
